Laboratory results as given in ChEMBL document CHEMBL3286338, “SAR studies on hydropentalene derivatives--Important core units of biologically active tetramic acid macrolactams and ptychanolides” (Bioorg Med Chem, 2014).
Activity calls are given as the source filed them. The rule behind the calls is not given here.

How the values were obtained:
[1] = Cytotoxicity against Potorous tridactylus PtK2 cells by MTT assay; type: functional, cell-based
Method in brief: (§1)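 Cells kept in supplier-recommended media at 37 °C, 10% CO2. Serial dilutions added to a cell suspension (50,000 per mL) and incubated 5 d alongside blank and solvent controls. MTT then added to 0.5 mg mL^-1 final for 2 h, and formazan precipitate collected by centrifugation. Run as two parallel experiments; activity taken as mean relative to controls set at 100%.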

Tubulin (Sus scrofa) = Tubulin (Sus scrofa) (UniProt P02554+P02550); assay: Inhibition of porcine tubulin polymerization at 500 ug/ml by fluorescence analysis; type: protein assay
Method in brief: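 Porcine tubulin (kit master mix with buffer, glycerol and GTP) mixed with compound at a 5:50 volume ratio. Placed at once in a fluorimeter at 37 °C. Polymerization followed by incorporation of a fluorescent reporter, read at 460 nm (excitation 340 nm) for about 1 h. Methanol and nocodazole served as controls.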

PtK2 [2] = assay: Effect on microtubular network in Potorous tridactylus PtK2 cells at 4 ug/ml for overnight incubation by DAPI staining analysis; type: functional, cell-based
Method in brief: (§2)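 PtK2 cells on glass coverslips incubated overnight with compound or with methanol only. For alpha-tubulin staining, fixed in cold (-20 °C) MeOH/acetone (1:1) for 10 min, then probed with primary antibody. DNA counterstained. Microtubular network, mitotic spindles and chromosome distribution assessed by fluorescence microscopy.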

L929 [3] = assay: Effect on microtubule polymerization in mouse L929 cells at 0.6 ug/ml by impedance profiling; type: cell-based
Method in brief: (§3)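 L-929 cell cultures incubated with compound while impedance was recorded over time. The time-dependent impedance curves served as a mode-of-action fingerprint and were compared statistically, by cluster analysis, against curves from a set of reference compounds. Controls received methanol.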

L929 [4] = assay: Antiproliferative activity against mouse L929 cells by MTT assay; type: functional, cell-based; method in brief: as §1
PtK2 [5] = assay: Effect on mitotic spindle in Potorous tridactylus PtK2 cells at 4 ug/ml for overnight incubation by DAPI staining analysis; type: functional, cell-based; method in brief: as §2
PtK2 [6] = assay: Effect on F-actin cytoskeleton in Potorous tridactylus PtK2 cells at 2 ug/ml for overnight incubation by DAPI staining analysis; type: cell-based
Method in brief: (§4)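 PtK2 cells grown on glass coverslips and exposed to compound overnight, with methanol-only controls. Fixed in 3.7% formalin for 10 min, permeabilized with 0.1% Triton X-100 for 5 min, then stained with Alexa Fluor 488 phalloidin (1:100) for 1 h. F-actin (green) and DNA (blue) examined by fluorescence microscopy.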

[7] = Antiproliferative activity against human KB-3-1 cells by MTT assay; type: functional, cell-based; method in brief: as §1
L929 [8] = assay: Effect on spindle formation in mouse L929 cells at 0.6 ug/ml by impedance profiling; type: cell-based; method in brief: as §3
PtK2 [9] = assay: Effect on chromosme distribution in Potorous tridactylus PtK2 cells at 4 ug/ml for overnight incubation by DAPI staining analysis; type: functional, cell-based; method in brief: as §2
Homo sapiens = organism: Homo sapiens; assay: Induction of actin polymerization (unknown origin) at 28 ug/ml after 20 mins by fluorescence analysis
Method in brief: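 Pyrene-labelled muscle actin used, with pyrene fluorescence reporting polymerization state. Baseline read 3 min, then compound or methanol added and read a further 20 min. Polymerization then started with 10X actin polymerization buffer and read for 1 h.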

L929 [10] = assay: Effect on spindle formation in mouse L929 cells at 3 ng/ml by impedance profiling; type: cell-based
Method in brief: (§5)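 L-929 mouse fibroblasts were cultured at 37 °C and 10% CO₂ in supplier-recommended medium. Cells were exposed to compound, with methanol-only controls, and impedance was recorded over time. The time-dependent impedance curves served as a mode-of-action fingerprint and were compared statistically, by cluster analysis, with curves from a panel of reference compounds, including microtubule-interfering agents.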

L929 [11] = assay: Effect on microtubule polymerization in mouse L929 cells at 3 ng/ml by impedance profiling; type: cell-based; method in brief: as §5
L929 [12] = assay: Effect on microtubule polymerization in mouse L929 cells at 0.4 ug/ml by impedance profiling; type: cell-based; method in brief: as §3
L929 [13] = assay: Effect on spindle formation in mouse L929 cells at 0.4 ug/ml by impedance profiling; type: cell-based; method in brief: as §3
PtK2 [14] = assay: Effect on F-actin cytoskeleton in Potorous tridactylus PtK2 cells at 3 ug/ml for overnight incubation by DAPI staining analysis; type: cell-based; method in brief: as §4

Sequence of Tubulin (Sus scrofa) (P02550 whole entry, looked up): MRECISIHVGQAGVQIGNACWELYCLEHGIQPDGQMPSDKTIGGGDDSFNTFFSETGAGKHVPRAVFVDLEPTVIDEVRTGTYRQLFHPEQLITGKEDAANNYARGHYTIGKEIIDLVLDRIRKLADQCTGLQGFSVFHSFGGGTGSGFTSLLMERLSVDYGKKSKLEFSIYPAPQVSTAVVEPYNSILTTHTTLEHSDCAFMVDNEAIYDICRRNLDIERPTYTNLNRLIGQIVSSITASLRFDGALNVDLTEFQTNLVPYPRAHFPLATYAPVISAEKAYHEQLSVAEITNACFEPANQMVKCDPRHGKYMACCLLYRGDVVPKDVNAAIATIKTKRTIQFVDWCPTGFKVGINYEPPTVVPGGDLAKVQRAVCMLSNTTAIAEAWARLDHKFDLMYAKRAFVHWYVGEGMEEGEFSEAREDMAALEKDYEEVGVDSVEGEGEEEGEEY
Sequence of Tubulin (Sus scrofa) (P02554 whole entry, looked up): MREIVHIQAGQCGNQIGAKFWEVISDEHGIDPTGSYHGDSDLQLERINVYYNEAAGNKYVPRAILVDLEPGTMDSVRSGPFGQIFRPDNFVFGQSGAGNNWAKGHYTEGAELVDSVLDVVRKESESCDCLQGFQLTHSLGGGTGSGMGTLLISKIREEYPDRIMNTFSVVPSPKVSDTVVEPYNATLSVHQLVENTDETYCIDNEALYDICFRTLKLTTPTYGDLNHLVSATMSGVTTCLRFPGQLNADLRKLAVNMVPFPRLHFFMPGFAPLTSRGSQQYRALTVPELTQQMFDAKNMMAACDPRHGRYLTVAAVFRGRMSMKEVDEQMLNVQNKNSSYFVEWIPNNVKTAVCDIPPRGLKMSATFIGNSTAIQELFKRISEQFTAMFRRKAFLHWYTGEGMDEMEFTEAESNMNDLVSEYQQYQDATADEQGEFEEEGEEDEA

SMILES | IC50 [1] [nM] | inhibition (Tubulin (Sus scrofa)) | Activity (PtK2 [2]) | Activity (L929 [3]) | IC50 (L929 [4]) | Activity (PtK2 [5]) | Activity (PtK2 [6]) | IC50 [7] | Activity (L929 [8]) | Activity (PtK2 [9]) | Activity (Homo sapiens) | Activity (L929 [10]) | Activity (L929 [11]) | Activity (L929 [12]) | Activity (L929 [13]) | Activity (PtK2 [14])
C#CC(=O)O[C@H]1C[C@@H]2CC3(C[C@@H]2C1)OCC(C)(C)CO3 | 3000 | Active | Active | Active | 2200 nM | Active | Active | 21600 nM | Active | Active | Active |  |  |  |  | 
CCCC(=O)OCN(C(=O)[C@@H](NC(=O)[C@H]1CCCCN1C)[C@@H](C)CC)[C@H](C[C@@H](OC(C)=O)c1nc(C(=O)N[C@@H](Cc2ccc(O)cc2)C[C@H](C)C(=O)O)cs1)C(C)C |  |  |  |  |  |  |  |  |  |  |  | Active | Active |  |  | 
O=C1C=C[C@H]2C(=O)C=C[C@@H]12 | 3000 | Active | Active |  | 3000 nM | Active |  | 6000 nM |  | Active |  |  |  | Active | Active | inactive
CC1(C)COC2(C[C@H]3C[C@H](O)C[C@H]3C2)OC1 |  |  |  |  | > 40 µg/mL |  |  | > 40 µg/mL |  |  |  |  |  |  |  | 
